{"data": "Measured values collected from several papers", "read-out": "cell growth or viability", "note": "Each line is one published result; the experiments were not run side by side. pIC50: −log10 of the molar value."}
{"Compound": "COc1ccc2c(c1)[nH]c1c(C)nccc12", "cell line": "BT-474", "assay": "MTT", "conditions": "72 h", "quantity": "pIC50", "value": 4.69}
{"Compound": "CN[C@@H]1C[C@H]2O[C@@](C)([C@@H]1OC)n1c3ccccc3c3c4c(c5c6ccccc6n2c5c31)C(=O)NC4", "cell line": "KB 3-1", "assay": "WST-1", "conditions": "5 days", "quantity": "Kb", "value": "4 nM"}
{"Compound": "Cc1sc2c(c1C)C(c1ccc(Cl)cc1)=N[C@@H](CC(=O)Nc1ccc(O)cc1)c1nnc(C)n1-2", "cell line": "MB002", "conditions": "7 days", "quantity": "pIC50", "value": 7.90}
{"Compound": "N.N.[Cl][Pt][Cl]", "cell line": "M21", "assay": "SRB", "conditions": "48 h", "quantity": "pIC50", "value": 4.77}
{"Compound": "CC[C@@H]1C(=O)N(C)c2cnc(Nc3ccc(C(=O)NC4CCN(C)CC4)cc3OC)nc2N1C1CCCC1", "cell line": "MB002", "conditions": "7 days", "quantity": "pIC50", "value": 8.47}
{"Compound": "CC[C@H](C)[C@@H]([C@@H](CC(=O)N1CCC[C@H]1[C@H](OC)[C@@H](C)C(=O)N[C@H](C)[C@@H](O)c1ccccc1)OC)N(C)C(=O)[C@@H](NC(=O)[C@H](C(C)C)N(C)C(=O)CCc1cn(CCOCCOCCOCCOCC(=O)NCc2ccc(CN3C(=O)[C@H]4CC(=O)N[C@H](C(=O)O)CC(=O)NCC(=O)N[C@@H](CCCNC(=N)N)C(=O)NC[C@H]3C(=O)N4)cc2)nn1)C(C)C", "cell line": "M21", "assay": "MTT", "conditions": "72 h", "quantity": "pIC50", "value": 6.40}
{"Compound": "N.N.[Cl][Pt][Cl]", "cell line": "B16-F10", "assay": "MTT", "quantity": "pIC50", "value": 5.03}
{"Compound": "CC[C@H](Nc1nc(NCc2cnc(C)cc2C)c2ncn(C(C)C)c2n1)[C@@H](C)O", "cell line": "MB002", "conditions": "7 days", "quantity": "pIC50", "value": 6.56}
{"Compound": "CC[C@H](C)[C@@H]([C@@H](CC(=O)N1CCC[C@H]1[C@H](OC)[C@@H](C)C(=O)N[C@H](C)[C@@H](O)c1ccccc1)OC)N(C)C(=O)[C@@H](NC(=O)[C@H](C(C)C)N(C)C(=O)OCc1ccc(NC(=O)[C@H](C)NC(=O)[C@@H](NC(=O)CCc2cn(CCOCCOCCOCCOCC(=O)NCc3ccc(CN4C(=O)[C@H]5CC(=O)N[C@H](C(=O)O)CC(=O)NCC(=O)N[C@@H](CCCNC(=N)N)C(=O)NC[C@H]4C(=O)N5)cc3)nn2)C(C)C)cc1)C(C)C", "cell line": "M21", "assay": "MTT", "conditions": "72 h", "quantity": "pIC50", "value": 8.16}
{"Compound": "N.N.[Cl][Pt][Cl]", "cell line": "CCD 19Lu", "conditions": "24 h", "quantity": "pIC50", "value": "< 4.00"}
